From ChEMBL document CHEMBL1142894, “Preparation of 5-aryl-3-alkylthio-l,2,4-triazoles and corresponding sulfones with antiinflammatory-analgesic activity” (Bioorg Med Chem, 2007)

Key:
Mus musculus [1] = assay: Antiinflammatory activity against carrageenan-induced paw edema in Swiss albino mouse assessed as swelling thickness at 50 mg/kg, po after 180 mins; assay type: functional
How it was run: (§1)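 Oral dosing in 0.5% CMC; vehicle to controls. Then carrageenan (0.5 mg/25 ll, freshly suspended in 154 mM saline) injected into the right hind paw subplantar tissue; saline into the left paw. Right-left footpad thickness difference measured by dial gauge calliper every 90 min over 6 h. Inhibition % is relative to vehicle control. n = 6; mean ± SEM.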

Mus musculus [2] = assay: Antiinflammatory activity against carrageenan-induced paw edema in Swiss albino mouse assessed as swelling thickness at 50 mg/kg, po after 270 mins; assay type: functional; how it was run: as §1
Mus musculus [3] = assay: Antiinflammatory activity against carrageenan-induced paw edema in Swiss albino mouse assessed as swelling thickness at 50 mg/kg, po after 360 mins; assay type: functional; how it was run: as §1
Mus musculus [4] = assay: Antiinflammatory activity against carrageenan-induced paw edema in Swiss albino mouse assessed as swelling thickness at 200 mg/kg, po after 90 mins; assay type: functional; how it was run: as §1
Mus musculus [5] = assay: Antiinflammatory activity against carrageenan-induced paw edema in Swiss albino mouse assessed as swelling thickness at 200 mg/kg, po after 180 mins; assay type: functional; how it was run: as §1
Mus musculus [6] = assay: Antiinflammatory activity against carrageenan-induced paw edema in Swiss albino mouse assessed as swelling thickness at 200 mg/kg, po after 270 mins; assay type: functional; how it was run: as §1
Mus musculus [7] = assay: Antiinflammatory activity against carrageenan-induced paw edema in Swiss albino mouse assessed as swelling thickness at 200 mg/kg, po after 360 mins; assay type: functional; how it was run: as §1
Mus musculus [8] = assay: Inhibition of carrageenan-induced paw edema in Swiss albino mouse at 25 mg/kg, po after 90 mins relative to control; assay type: functional; settings: 1.5 h; how it was run: as §1
Mus musculus [9] = assay: Inhibition of carrageenan-induced paw edema in Swiss albino mouse at 25 mg/kg, po after 180 mins relative to control; assay type: functional; settings: 3 h; how it was run: as §1
Mus musculus [10] = assay: Inhibition of carrageenan-induced paw edema in Swiss albino mouse at 25 mg/kg, po after 270 mins relative to control; assay type: functional; settings: 4.5 h; how it was run: as §1
Mus musculus [11] = assay: Inhibition of carrageenan-induced paw edema in Swiss albino mouse at 25 mg/kg, po after 360 mins relative to control; assay type: functional; settings: 6 h; how it was run: as §1
Mus musculus [12] = assay: Inhibition of carrageenan-induced paw edema in Swiss albino mouse at 50 mg/kg, po after 90 mins relative to control; assay type: functional; settings: 1.5 h
How it was run: (§2)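 Mice, n = 6 per group. Test agent given orally as a suspension in 0.5% sodium CMC in distilled water; controls received vehicle only. Afterwards, 0.5 mg/25 ll carrageenan in saline (154 mM NaCl) injected subplantar into the right hind paw, saline into the left. Right-minus-left footpad thickness measured by dial gauge caliper every 90 min for 6 h. Inhibition is relative to vehicle-control group means.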

Mus musculus [13] = assay: Inhibition of carrageenan-induced paw edema in Swiss albino mouse at 50 mg/kg, po after 180 mins relative to control; assay type: functional; settings: 3 h; how it was run: as §1
Mus musculus [14] = assay: Inhibition of carrageenan-induced paw edema in Swiss albino mouse at 50 mg/kg, po after 270 mins relative to control; assay type: functional; settings: 4.5 h; how it was run: as §2
Mus musculus [15] = assay: Inhibition of carrageenan-induced paw edema in Swiss albino mouse at 50 mg/kg, po after 360 mins relative to control; assay type: functional; settings: 6 h; how it was run: as §2
Mus musculus [16] = assay: Inhibition of carrageenan-induced paw edema in Swiss albino mouse at 200 mg/kg, po after 90 mins relative to control; assay type: functional; settings: 1.5 h; how it was run: as §1
Mus musculus [17] = assay: Inhibition of carrageenan-induced paw edema in Swiss albino mouse at 200 mg/kg, po after 180 mins relative to control; assay type: functional; settings: 3 h; how it was run: as §1
Mus musculus [18] = assay: Inhibition of carrageenan-induced paw edema in Swiss albino mouse at 200 mg/kg, po after 270 mins relative to control; assay type: functional; settings: 4.5 h; how it was run: as §1
Mus musculus [19] = assay: Inhibition of carrageenan-induced paw edema in Swiss albino mouse at 200 mg/kg, po after 360 mins relative to control; assay type: functional; settings: 6 h; how it was run: as §1
Mus musculus [20] = assay: Acute toxicity in Swiss albino mouse assessed as lethal effect at 25 mg/kg/day, po after 72 hrs; assay type: organism-based; set-up: route oral; settings: in vivo
How it was run: (§3)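 Oral single dose suspended in 0.5% carboxymethylcellulose, given after a 24 h fast; food and water returned 1 h after dosing. Vehicle-only controls. Mice observed at 1 h, then once daily for 72 h, for toxic signs and mortality.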

Mus musculus [21] = assay: Acute toxicity in Swiss albino mouse assessed as lethal effect at 50 mg/kg/day, po after 72 hrs; assay type: organism-based; set-up: route oral; settings: in vivo; how it was run: as §3
Mus musculus [22] = assay: Acute toxicity in Swiss albino mouse assessed as lethal effect at 100 mg/kg/day, po after 72 hrs; assay type: organism-based; set-up: route oral; settings: in vivo; how it was run: as §3
Mus musculus [23] = assay: Acute toxicity in Swiss albino mouse assessed as lethal effect at 200 mg/kg/day, po after 72 hrs; assay type: organism-based; set-up: route oral; settings: in vivo; how it was run: as §3
Mus musculus [24] = assay: Antiinflammatory activity against carrageenan-induced paw edema in Swiss albino mouse assessed as swelling thickness at 50 mg/kg, po after 90 mins; assay type: functional; how it was run: as §1

Compound: CCS(=O)(=O)c1nc(-c2ccc(Cl)cc2)n[nH]1
- Activity (Mus musculus [1]): 36.1 10^-2mm
- Activity (Mus musculus [2]): 37.2 10^-2mm
- Activity (Mus musculus [3]): 39.4 10^-2mm
- Activity (Mus musculus [4]): 45.5 10^-2mm
- Activity (Mus musculus [5]): 48.9 10^-2mm
- Activity (Mus musculus [6]): 55.4 10^-2mm
- Activity (Mus musculus [7]): 58.4 10^-2mm
- inhibition in vivo at 25 mg/kg (Mus musculus [8]): 13.9%
- inhibition in vivo at 25 mg/kg (Mus musculus [9]): 16.5%
- inhibition in vivo at 25 mg/kg (Mus musculus [10]): 10.6%
- inhibition in vivo at 25 mg/kg (Mus musculus [11]): 15%
- inhibition in vivo at 50 mg/kg (Mus musculus [12]): 33.5%
- inhibition in vivo at 50 mg/kg (Mus musculus [13]): 39.2%
- inhibition in vivo at 50 mg/kg (Mus musculus [14]): 42.6%
- inhibition in vivo at 50 mg/kg (Mus musculus [15]): 45.3%
- inhibition in vivo at 200 mg/kg (Mus musculus [16]): 14.5%
- inhibition in vivo at 200 mg/kg (Mus musculus [17]): 17.7%
- inhibition in vivo at 200 mg/kg (Mus musculus [18]): 14.5%
- inhibition in vivo at 200 mg/kg (Mus musculus [19]): 18.9%
- Activity (Mus musculus [20]): Non-toxic
- Activity (Mus musculus [21]): Non-toxic
- Activity (Mus musculus [22]): Non-toxic
- Activity (Mus musculus [23]): Non-toxic
- Activity (Mus musculus [24]): 35.4 10^-2mm
